In the library only some 0.77% were active in any assay of this set; here they are far more common.
S1P4 ag: human S1P4 receptor agonism; activation, % at 4.98 µM; S1P4-expressing cell line, agonist reporter assay; 220,000 compounds, 0.35% hits; in the data active = activation above about 11%;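 note: 0% = DMSO vehicle and 100% = reference agonist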
Target sequence (O95977 whole entry, looked up): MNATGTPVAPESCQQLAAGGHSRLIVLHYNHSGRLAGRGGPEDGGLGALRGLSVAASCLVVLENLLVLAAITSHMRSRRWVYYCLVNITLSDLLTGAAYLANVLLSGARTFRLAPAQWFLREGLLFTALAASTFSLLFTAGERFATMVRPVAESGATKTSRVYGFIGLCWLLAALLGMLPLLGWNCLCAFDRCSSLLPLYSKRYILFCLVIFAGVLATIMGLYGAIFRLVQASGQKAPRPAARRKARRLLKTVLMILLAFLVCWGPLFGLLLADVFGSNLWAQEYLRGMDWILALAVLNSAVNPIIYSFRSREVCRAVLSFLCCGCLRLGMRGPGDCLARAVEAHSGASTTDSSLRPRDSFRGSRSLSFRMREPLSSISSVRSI
S1P4 antag: human S1P4 receptor antagonism. inhibition, % at 4.98 µM. O95977. 220,000 compounds, 0.26% hits. S1P4-expressing cells, antagonist mode, reporter read-out; in the data active = inhibition above about 29%;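 note: 0% = wells stimulated with agonist and 100% = vehicle wells without agonist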
Biofilm kill mix: mixtures killing C. albicans biofilm. inhibition, % at 7.6 µM. C. albicans biofilm persisters + clotrimazole, fluorescence viability; primary screen in compound mixtures of four per well. 120,000 compounds, 0.02% hits;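 active = inhibition above 30.3% in the primary screen of four-compound pools, then above 30% when the compound was retested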;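 note: compounds exposed to preformed 24 h biofilms for 48 h; 0% = untreated biofilm control and 100% = clotrimazole plus chlorhexidine kill blank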
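Assay system: C. albicans biofilms / Medium: RPMI/MOPS medium, pH 7.0 / Schedule: biofilm formation 24 h, compound exposure 48 h, 37 °C / Measured by: Alamar Blue fluorescence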
S1P3 antagonist: S1P3 (human) receptor antagonism; inhibition, % at 4.98 µM; CHO S1P3 NFAT-BLA reporter, FRET fluorescence, antagonist mode; 170,000 compounds, 0.27% hits; AID 485; Q99500;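 active = inhibition above the plate cutoff, the mean inhibition of test wells on that plate plus 3 SD, cut at about 28% in these data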;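 note: cells challenged with S1P at its EC80 of 0.8 µM; blue over green emission ratio from cleaved BLA substrate after 4 h stimulation; 0% = S1P-stimulated wells and 100% = unstimulated DMSO-only wells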
Pf gamet viab: inhibitors of late stage P. falciparum gametocyte viability; 150,000 compounds, 0.065% hits; AID 743093; P. falciparum stage V gametocytes, ATP luminescence, 24 h; inhibition, % at 10.9 µM;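 active = inhibition above the mean plus 3 SD of compounds within the control limits, set per campaign, cut at about 38% in these data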;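 note: 0% = DMSO wells and 100% = medium only without gametocytes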
S1P4 antag cf: human S1P4 antagonism, confirmation. shares compounds with S1P4 antag. S1P4-expressing cell line, antagonist mode, reporter read-out. inhibition, % at 4.98 µM. 520 compounds, 71% hits. AID 1524; in the data active = inhibition above about 30%
S1P1 antag: counter-screen for S1P4 antagonists: antagonists of human S1P1; cell-based S1P1 antagonist counterscreen, inhibition; AID 1564; inhibition, % at 4.98 µM; shares compounds with S1P4 antag; 520 compounds, 37% hits; in the data active = inhibition above about 40%;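 note: receptor stimulated with S1P near its EC80; 0% = agonist stimulated wells and 100% = vehicle only wells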
* marks the source's active call; other numbers are inactive results; . = not tested or not shown.

SMILES	S1P4 ag	S1P4 antag	Biofilm kill mix	S1P3 antagonist	Pf gamet viab	S1P4 antag cf	S1P1 antag
Cc1ccc(C(=C2C3C=CC2C2C(=O)NC(=O)C32)c2ccc(C)cc2)cc1 (stereo not given)	2	-4	.	.	.	.	.
CC(C)(C)C(=O)/C(C#N)=C/c1cccs1	0	13	16	-8	-4	.	.
CCOc1cc(/C=C\[N+](=O)[O-])ccc1OCC(=O)Nc1ccccc1C	1	58*	.	.	.	118*	84*
O=C(NCc1cccnc1)C(=O)N/N=C/c1ccc([N+](=O)[O-])cc1	1	30*	8	-12	-1	10	4
CCC(=O)N1CCN(c2ccc(NC(=O)c3ccc([N+](=O)[O-])o3)cc2Cl)CC1	-1	56*	8	-3	1	113*	44*
COc1ccc([C@H]2CC(=O)C=C(c3ccccc3OC)C2)cc1OC	.	.	.	.	11	.	.
CC1CCCC(C)N1C(=O)CSc1nnnn1Cc1ccccc1 (stereo not given)	1	92*	.	-18	.	2	-2
O=C(CN1C(=O)C2CCCCC2C1=O)Nc1nccs1 (stereo not given)	-1	-4	10	-2	0	.	.
Cc1nn(C)cc1C(=O)Nc1cc(Oc2ccc(Cl)cc2)cc([N+](=O)[O-])c1	0	-27	.	.	.	.	.
CCS(=O)(=O)N1CCC(C(=O)NCCCN2CCCC2)CC1	-1	32*	.	13	.	12	15
Oc1c(C(c2ccccc2Cl)N2CCCC2)ccc2cccnc12 (stereo not given)	-1	30*	7	-9	19	112*	92*
C=CCOC(=O)C1=C(C)N=C2SCCC(=O)N2C1c1ccc(OC(=O)c2ccco2)cc1 (stereo not given)	0	38*	.	.	8	59*	52*
CCCCS(=O)(=O)/C=C\C=C/S(=O)(=O)CCCC	-4	99*	.	.	.	117*	62*
O=C(NC1CC1)C1=C[C@H](c2csc3ccccc23)C[C@H](OCc2ccc(CO)cc2)O1	.	.	17	.	0	.	.
c1ccc(CN2CCN(c3nc(N4CCOCC4)c4ccccc4n3)CC2)cc1	0	36*	.	.	.	8	34
CCN1CCN(c2ccc(NC(=O)c3ccc([N+](=O)[O-])o3)cc2Cl)CC1	-3	86*	14	0	5	75*	67*
COc1ccc(CNC(=O)C(c2ccncc2)N(C(=O)Cc2cccs2)c2ccccc2)cc1 (stereo not given)	2	3	8	-1	10	.	.
Cc1cccc(CSc2cccc3cccnc23)c1	-2	39*	.	.	.	96*	65*
COc1ccc2c(c1)C(=O)C(=O)N2	-2	-21	17	6	4	.	.
CCNc1nc(N2CCCC2)nc(N2CCCC2)n1	-3	4	13	-10	1	.	.
O=C(Oc1ccc(Nc2ncnc3ccccc23)cc1)c1cccnc1	0	-15	0	6	-11	.	.
COc1ccc(-c2cn[nH]c2-c2ccc(OCc3ccc([N+](=O)[O-])cc3)cc2O)cc1OC	0	2	15	15	-12	.	.

Source: PubChem
